From ChEMBL document CHEMBL4014282 (Eur J Med Chem, 2017)
Converted amounts (≈) assume the structure as drawn.

What was measured:
MDA-MB-231 = experiment: Antiproliferative activity against human MDA-MB-231 cells after 72 hrs by CellTiter-Glo luminescent assay; format: functional, cell-based; conditions: MDA-MB-231, 72 h
Outline: (§1)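 Cells seeded at 2 x 10⁴/well, rested 24 h, then exposed to increasing concentrations or DMSO vehicle for 72 h. MDA-MB-231 grown in RPMI 1640 with 10% FCS; U2OS grown in DMEM + GlutaMAX with 10% FCS; both at 37°C, 5% CO₂. Viable cells read by ATP luminescence, triplicate wells. IC₅₀ from fitted dose-response curves, mean ± SD of at least 3 independent experiments.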

U2OS [1] = experiment: Antiproliferative activity against human U2OS cells after 72 hrs by CellTiter-Glo luminescent assay; format: functional, cell-based; outline: as §1
[2] = Stability in rat plasma assessed as compound remaining at 1 uM after 120 mins by LC-MS/MS method; format: ADME, cell-free; conditions: read-out: Stability
Outline: (§2)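 Rat or mouse plasma, pH adjusted to 7.4 if needed, spiked with compound at 1 µM (2.5% final DMSO) at 37 °C. Stopped at 0, 15, 30, 60 and 120 min with methanol containing internal standard. Parent measured by LC-MS/MS peak-area ratio and expressed as percent remaining relative to 0 min.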

[3] = Stability in mouse plasma assessed as compound remaining at 1 uM after 120 mins by LC-MS/MS method; format: ADME, cell-free; conditions: read-out: Stability; outline: as §2
[4] = Stability in simulated gastric fluid at pH 1.2 assessed as compound remaining at 1 uM after 120 mins by LC-MS/MS method
Outline: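 Simulated gastric fluid (HCl, NaCl, pepsin; pH 1.2), compound at 1 μM with 2.5% final DMSO, 37 °C. Quenched at 0, 15, 30, 60 and 120 min with methanol containing internal standard. Parent quantified by LC-MS/MS peak-area ratio and expressed as percent remaining versus 0 min.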

[5] = Fraction unbound in rat plasma at 5 uM by LC-MS/MS method; format: ADME, cell-free
Outline: (§3)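 Equilibrium dialysis across a semi-permeable membrane, buffer (pH 7.4) on one side and 100% species-specific plasma on the other. Test compound at 5 μM with 0.5% final DMSO, 37 °C. Both sides sampled at equilibrium and quantified by LC-MS/MS against matrix-matched standard curves. %fu from duplicate incubations, with a control compound in each run.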

[6] = Fraction unbound in mouse plasma at 5 uM by LC-MS/MS method; format: ADME, cell-free; outline: as §3
[7] = Thermodynamic solubility of the compound in phosphate buffered saline at pH 7.4 at 1 mg sonicated for 10 mins measured after 12 hrs by HPLC method; format: physicochemical; conditions: read-out: Therm_solubility
Outline: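 Centrifuged until clear, and supernatant analysed by HPLC at 254 nm. Concentration derived from a linear (Y = aX) calibration of MeCN dilutions at 10–100 µg/mL. Measured at 22 °C.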

[8] = Stability of the compound in PEG400 using liquid sample at 10 mg/ml at 5 degC after 30 days by UV-HPLC method; format: physicochemical; conditions: 720 h
Outline: (§4)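 API dissolved in PEG400 at 70–80 °C with vortexing to a clear solution at 10 mg/mL. Stored at 5 or 25 °C and checked for degradation by HPLC over 30 days.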

[9] = Stability of the compound in PEG400 using liquid sample at 10 mg/ml at 25 degC after 30 days by UV-HPLC method; format: physicochemical; conditions: 720 h; outline: as §4
[10] = Stability of the compound in PEG8000/10% PEG400 formulation using solid sample at 5 mg/ml at 5 degC after 30 days by UV-HPLC method; format: physicochemical; conditions: 720 h
Outline: (§5)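 Solid tablets cast from hot melt: API dissolved in melted PEG8000 at 90–100 °C with stirring, or first dissolved in PEG400 and then mixed into melted PEG8000, giving a formulation containing 10% PEG400. Stored at 5 or 25 °C, degradation assessed by HPLC over 30 days, with one reading at 33 days.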

[11] = Stability of the compound in PEG8000/10% PEG400 formulation using solid sample assessed as compound degradation at 5 mg/ml at 25 degC after 33 days by UV-HPLC method; format: physicochemical; conditions: read-out: Drug degradation; outline: as §5
[12] = Stability of the compound in polysorbate80/poloxamer188 formulation using liquid sample at 1 mg/ml at 25 degC after 30 days by UV-HPLC method; format: physicochemical; conditions: 720 h
Outline: (§6)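 Intravenous-type dosage solution: API at 1 mg/mL in water for injection containing polysorbate 80 and poloxamer 188 (5 mg/mL each). API dissolved in the surfactants at 70–80 °C, hot water added slowly, then cooled to ambient. Stored at 5 or 25 °C; stability followed by HPLC over 30 days.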

[13] = Intrinsic clearance in Sprague-Dawley rat liver microsomes assessed per mg protein at 3 uM preincubated for 45 mins followed by NADPH addition by LC-MS/MS method
[14] = Aqueous solubility of the compound; format: physicochemical; conditions: buffer
[15] = Stability of the compound in PEG400 using liquid sample at 5 mg/ml at 5 degC after 30 days by UV-HPLC method; format: physicochemical; conditions: 720 h
[16] = Stability of the compound in PEG400 using liquid sample at 5 mg/ml at 25 degC after 30 days by UV-HPLC method; format: physicochemical; conditions: 720 h
[17] = Stability of the compound in polysorbate80/poloxamer188 formulation using liquid sample at 1 mg/ml at 5 degC after 30 days by UV-HPLC method; format: physicochemical; conditions: 720 h; outline: as §6
[18] = Stability of the compound in PEG8000 formulation using solid sample at 5 mg/ml at 5 degC after 30 days by UV-HPLC method; format: physicochemical; conditions: 720 h; outline: as §5
[19] = Stability of the compound in PEG8000 formulation using solid sample at 5 mg/ml at 25 degC after 33 days by UV-HPLC method; format: physicochemical; conditions: 792 h; outline: as §5
U2OS [20] = experiment: Cell cycle arrest in human U2OS cells assessed as accumulation at G2/M phase after 24 hrs by propidium iodide staining based flow cytometric method; format: functional
Outline: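 Exponentially growing U2OS cells treated 24 h with compound or DMSO vehicle. Cells collected, PBS-washed and fixed in ice-cold 70% methanol. About 1 million cells stained 30 min at 37 °C with propidium iodide (1%) plus RNase A (2.5%) in PBS, then analysed by flow cytometry. Phase percentages given as mean ± SD of two independent experiments.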

[21] = Intrinsic clearance in CD1 mouse liver microsomes assessed per mg protein at 3 uM preincubated for 45 mins followed by NADPH addition by LC-MS/MS method

Compound | IC50 (MDA-MB-231) [µM] | IC50 (U2OS [1]) [µM] | remaining at 2 h, 1 µM [2] [%] | remaining at 2 h, 1 µM [3] [%] | fraction unbound at 5 µM [5] | fraction unbound at 5 µM [6] | CLH [13] [mL/min] | Stability [4] [%] | further results
COc1cc(OC)c2c(c1Cl)O[C@]1(C2=O)C(NCc2ccc(F)cc2)=CC(=O)C[C@H]1C | 5.2 | 2.6 | 92 | 108 | 0.094 | 0.132 | – | 54 | –
COc1cc(OC)c2c(c1Cl)O[C@]1(C2=O)C(OCc2ccccc2)=C/C(=N/O)C[C@H]1C | 1.4 | 1.2 | 102 | 87 | 0.014 | 0.043 | 59.1 | 81 | solubility thermodynamic at 12 h [7]: 3 µg/mL (≈ 6.76 µM); Stability [15]: Stable; Stability [16]: Stable; Stability [17]: Stable; Stability [12]: Stable; Stability [18]: Stable; Stability [19]: Stable
COc1cc(OC)c2c(c1Cl)O[C@]1(C2=O)C(NCc2ccccc2)=CC(=O)C[C@H]1C | 3.2 | 2.1 | 116 | 117 | 0.111 | 0.141 | 28 | 52 | solubility thermodynamic at 12 h [7]: 62 µg/mL (≈ 145 µM); Stability [15]: Stable; Stability [16]: Stable; Stability [17]: Stable; Stability [12]: Unstable; Activity (U2OS [20]): Dose-dependent effect; Stability [18]: Stable; Stability [19]: Stable
COc1cc(OC)c2c(c1Cl)O[C@]1(C2=O)C(OCc2ccc(F)cc2)=CC(=O)C[C@H]1C | – | – | – | – | – | – | 30.7 | – | CLH [21]: 17.4 mL/min
COc1cc(OC)c2c(c1Cl)O[C@]1(C2=O)C(N(C)Cc2ccccc2)=CC(=O)C[C@H]1C | 3.5 | 1.9 | 106 | 104 | 0.06 | 0.087 | – | 15 | –
COc1cc(OC)c2c(c1Cl)O[C@]1(C2=O)C(NCc2ccc(C)cc2)=CC(=O)C[C@H]1C | 8.2 | 6.9 | 111 | 107 | 0.055 | 0.11 | – | 54 | –

Continued, in another order:

IC50 (MDA-MB-231) [µM] | IC50 (U2OS [1]) [µM] | remaining at 2 h, 1 µM [2] [%] | remaining at 2 h, 1 µM [3] [%] | fraction unbound at 5 µM [5] | fraction unbound at 5 µM [6] | CLH [13] [mL/min] | Compound | Stability [4] [%] | further results
1.7 | 1.3 | 101 | 91 | 0.027 | 0.112 | 45 | COc1cc(OC)c2c(c1Cl)O[C@]1(C2=O)C(OCc2ccccc2)=CC(=O)C[C@H]1C | 62 | solubility thermodynamic at 12 h [7]: 0.3 µg/mL (≈ 0.7 µM); Stability [8]: Stable; Stability [9]: Stable; Stability [10]: Stable; degraded at 792 h, 5 mg/ml [11]: 4%; Stability [12]: Unstable
17.1 | 13.7 | – | – | – | – | – | COc1cc(OC)c2c(c1Cl)O[C@]1(C2=O)C(O[C@H](C)c2ccccc2)=CC(=O)C[C@H]1C | – | solubility [14]: Insoluble
7.1 | 1.6 | – | – | – | – | – | COc1cc(OC)c2c(c1Cl)O[C@]1(C2=O)C(O[C@@H](C)c2ccccc2)=CC(=O)C[C@H]1C | – | solubility [14]: Insoluble
– | – | 107 | 107 | 0.216 | 0.427 | – | COC1=CC(=O)C[C@@H](C)[C@]12Oc1c(Cl)c(OC)cc(OC)c1C2=O [GRISEOFULVIN] | 73 | Activity (U2OS [20]): Dose-dependent effect
1.7 | 1.3 | 89 | 102 | 0.018 | 0.018 | 60.2 | COc1cc(OC)c2c(c1Cl)O[C@]1(C2=O)C(OCc2ccc(C)cc2)=CC(=O)C[C@H]1C | 68 | –
